ChEMBL document CHEMBL1781963, “Discovery of novel hepatoselective HMG-CoA reductase inhibitors for treating hypercholesterolemia: a bench-to-bedside case study on tissue selective drug distribution” (Bioorg Med Chem Lett, 2011)
pIC50: −log10 of the molar value.

How the values were obtained:
Homo sapiens [1] = experiment: Inhibition of HMG-CoA reductase in human assessed as decrease in AUC (0 to 24 hrs) of mevalonate level in plasma at 10 mg administered as single dose relative to control; format: functional
Plasma [2] = experiment: fAUC (0 to infinity) in human plasma at 240 mg administered as single dose; format: ADME, cell-free
Summary of the method: (§1)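 Phase 1 single ascending oral dose in healthy volunteers, with N per dose group. Total plasma Cmax and AUC(0-∞) were measured. Free-drug exposures were derived from these using plasma protein binding (human plasma fu measured at 0.5 μg/mL).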

Canis familiaris [3] = experiment: fAUC (0 to 24 hrs) in dog at 1 mg/kg, iv; format: ADME, organism-based, Canis lupus familiaris; design: dose 1 mg/kg, route intravenous; details: in vivo
Summary of the method: (§2)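 Rat and dog given 1 mg/kg iv, or po at 10 mg/kg (rat) or 5 mg/kg (dog). Plasma sampled to 24 h. AUC(0-24) as free drug using plasma protein binding values. Geometric mean of n = 2 animals/group; dog po n = 3 or n = 1.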

[4] = target: T1, 3-hydroxy-3-methylglutaryl-coenzyme A reductase (Rattus norvegicus, UniProt P51639); experiment: Inhibition of HMG-CoA reductase in Sprague-Dawley rat liver microsomes using [14C]HMG-CoA as substrate preincubated for 0.5 hrs before substrate addition measured after 0.75 hrs by beta scintillation counting; design: species or system Microsome
T1 sequence (P51639 whole entry): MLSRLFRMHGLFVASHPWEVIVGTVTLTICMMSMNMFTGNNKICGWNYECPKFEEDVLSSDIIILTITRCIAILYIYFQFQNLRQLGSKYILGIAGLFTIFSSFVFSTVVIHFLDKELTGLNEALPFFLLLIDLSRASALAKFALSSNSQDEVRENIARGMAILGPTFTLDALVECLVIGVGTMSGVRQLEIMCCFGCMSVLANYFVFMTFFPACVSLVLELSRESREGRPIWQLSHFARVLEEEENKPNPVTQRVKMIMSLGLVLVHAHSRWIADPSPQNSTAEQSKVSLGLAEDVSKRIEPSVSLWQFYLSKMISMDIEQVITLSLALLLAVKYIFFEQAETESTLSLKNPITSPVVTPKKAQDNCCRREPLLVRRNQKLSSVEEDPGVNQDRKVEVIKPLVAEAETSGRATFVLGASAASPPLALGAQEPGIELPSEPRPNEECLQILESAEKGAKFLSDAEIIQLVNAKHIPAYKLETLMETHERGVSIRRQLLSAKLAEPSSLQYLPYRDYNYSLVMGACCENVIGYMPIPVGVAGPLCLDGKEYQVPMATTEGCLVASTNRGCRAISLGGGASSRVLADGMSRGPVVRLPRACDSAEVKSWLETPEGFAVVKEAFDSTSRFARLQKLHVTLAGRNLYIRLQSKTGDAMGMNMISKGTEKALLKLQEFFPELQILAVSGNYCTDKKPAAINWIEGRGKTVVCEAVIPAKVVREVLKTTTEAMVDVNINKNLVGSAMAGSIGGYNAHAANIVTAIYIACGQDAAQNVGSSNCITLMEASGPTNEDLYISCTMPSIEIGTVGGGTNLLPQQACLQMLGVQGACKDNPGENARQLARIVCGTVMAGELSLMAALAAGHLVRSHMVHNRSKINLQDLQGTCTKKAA
Summary of the method: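 Enzyme inhibition was measured in an HMG-CoA reductase preparation from rat microsomes. IC50 is reported as mean ± SEM of n ≥ 2 independent determinations.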

[5] = Cmax in human plasma at 3 mg administered as single dose; format: ADME, organism-based; design: dose 3 mg
Summary of the method: (§3)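 Phase 1 single ascending oral dose in healthy volunteers, about 5–6 subjects per dose. Total plasma drug Cmax and AUC(0-∞) were measured. Free-drug exposures were derived using plasma protein binding.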

[6] = Systemic plasma clearance in dog at 1 mg/kg, iv; format: ADME, organism-based, Canis lupus familiaris; design: dose 1 mg/kg, route intravenous; summary of the method: as §2
Canis familiaris [7] = experiment: fCmax in dog at 5 mg/kg, po; format: ADME, organism-based, Canis lupus familiaris; design: dose 5 mg/kg, route oral; details: in vivo
Summary of the method: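 Single po dose: rat 10 mg/kg (n = 2), dog 5 mg/kg (n = 1 or 3 animals). Values are geometric means. Cmax is given as free drug concentration using plasma protein binding values, which were determined at 0.5 μg/mL.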

[8] = Fraction unbound in dog plasma at 0.5 ug/ml; format: ADME, cell-free, Canis lupus familiaris
Summary of the method: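 Unbound fraction in rat, dog or human plasma, measured at a drug concentration of 0.5 μg/mL.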

Homo sapiens [9] = experiment: Inhibition of HMG-CoA reductase in human assessed as decrease in AUC (0 to 72 hrs) of mevalonate level in plasma at 40 mg administered as single dose relative to control; format: functional
Plasma [10] = experiment: fCmax in human plasma at 320 mg administered as single dose; format: ADME, cell-free; summary of the method: as §1
[11] = Volume of distribution at steady state in rat at 1 mg/kg, iv; format: ADME, organism-based; design: dose 1 mg/kg, route intravenous; details: in vivo, read-out: Vdss; summary of the method: as §2
[12] = Oral bioavailability in dog at 5 mg/kg; format: ADME, organism-based, Canis lupus familiaris; details: in vivo; summary of the method: as §2
Rattus norvegicus [13] = experiment: fAUC (0 to 24 hrs) in rat at 10 mg/kg, po; format: ADME, organism-based; design: dose 10 mg/kg, route oral; details: in vivo; summary of the method: as §2
Canis familiaris [14] = experiment: fAUC (0 to 24 hrs) in dog at 5 mg/kg, po; format: ADME, organism-based, Canis lupus familiaris; design: dose 5 mg/kg, route oral; details: in vivo; summary of the method: as §2
Homo sapiens [15] = experiment: Inhibition of HMG-CoA reductase in human assessed as decrease in AUC (0 to 24 hrs) of mevalonate level in plasma at 40 mg administered as single dose relative to control; format: functional
[16] = Systemic plasma clearance in rat at 1 mg/kg, iv; format: ADME, organism-based; design: dose 1 mg/kg, route intravenous; summary of the method: as §2
[17] = Oral bioavailability in rat at 10 mg/kg; format: ADME, organism-based; details: in vivo; summary of the method: as §2
[18] = Drug excretion in human urine after 24 hrs; format: ADME, tissue-based; details: read-out: Activity
Summary of the method: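 Single ascending oral dose in healthy volunteers; the percentage of drug excreted in urine was measured at 24 h post dose.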

[19] = Ratio of fAUC (0 to 24 hrs) in liver to plasma in Sprague-Dawley rat at 10 mg/kg, po; format: ADME, organism-based; design: dose 10 mg/kg, route oral; details: liver and plasma
Summary of the method: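 Sprague-Dawley rats given a single oral dose (10 or 25 mg/kg). Free drug measured in liver and plasma at 0, 0.5, 1, 2, 3, 4, 7 and 24 h, n = 3/time point.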

Homo sapiens [20] = experiment: Inhibition of HMG-CoA reductase in human assessed as decrease in AUC (0 to 72 hrs) of mevalonate level in plasma at 320 mg administered as single dose relative to control; format: functional
Plasma [21] = experiment: fCmax in human plasma at 40 mg administered as single dose; format: ADME, cell-free; summary of the method: as §1
[22] = Half life in rat at 1 mg/kg, iv; format: ADME, organism-based; design: dose 1 mg/kg, route intravenous; details: in vivo
Summary of the method: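 Intravenous 1 mg/kg dose in rat or dog. Terminal half-life was derived from plasma concentrations and is reported as the geometric mean of n = 2 animals per group.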

[23] = Cmax in human plasma at 40 mg administered as single dose; format: ADME, organism-based; design: dose 40 mg; summary of the method: as §3
[24] = Volume of distribution at steady state in dog at 1 mg/kg, iv; format: ADME, organism-based, Canis lupus familiaris; design: dose 1 mg/kg, route intravenous; details: in vivo, read-out: Vdss; summary of the method: as §2
Rattus norvegicus [25] = experiment: fAUC (0 to 24 hrs) in rat at 1 mg/kg, iv; format: ADME, organism-based; design: dose 1 mg/kg, route intravenous; details: in vivo; summary of the method: as §2
Plasma [26] = experiment: fCmax in human plasma at 3 mg administered as single dose; format: ADME, cell-free; summary of the method: as §1
[27] = AUC (0 to infinity) in human plasma at 40 mg administered as single dose; format: ADME, cell-free; design: dose 40 mg, time infinity; summary of the method: as §3
[28] = AUC (0 to infinity) in human plasma at 160 mg administered as single dose; format: ADME, cell-free; design: dose 160 mg, time infinity; summary of the method: as §3
Plasma [29] = experiment: fAUC (0 to infinity) in human plasma at 1 mg administered as single dose; format: ADME, cell-free

O=C([O-])C[C@H](O)C[C@H](O)CCn1c(-c2ccc(F)cc2)nc(C(=O)NCc2cccc(F)c2)c1C1CC1.[Na+]
inhibition (INH) (Homo sapiens [1]): -25% | fAUC (Plasma [2]): 7.89 ng·h/mL | fAUC (Canis familiaris [3]): 293 ng·h/mL | pIC50 [4]: 8.92 | Cmax [5]: 0.0552 ng/mL | clearance [6]: 25 mL/min/kg | fCmax (Canis familiaris [7]): 5.4 ng/mL | fraction unbound at 0.5 ug/ml [8]: 0.43 | inhibition (INH) (Homo sapiens [9]): -19% | fCmax (Plasma [10]): 12.8 ng/mL | Vd [11]: 0.17 L/kg | bioavailability [12]: 2.2% | fAUC (Rattus norvegicus [13]): 2.7 ng·h/mL | fAUC (Canis familiaris [14]): 51 ng·h/mL | inhibition (INH) (Homo sapiens [15]): -39% | clearance [16]: 39 mL/min/kg | bioavailability [17]: 0.3% | dose excreted at 24 h [18]: < 1% | Kp uu [19]: 41 | inhibition (INH) (Homo sapiens [20]): -28% | fCmax (Plasma [21]): 0.653 ng/mL | half-life [22]: 25.8 min | Cmax [23]: 2.25 ng/mL | Vd [24]: 0.1 L/kg | fAUC (Rattus norvegicus [25]): 83 ng·h/mL | fCmax (Plasma [26]): 0.016 ng/mL | AUC(0-inf) [27]: 6.27 ng·h/mL

Cc1ccc(CNC(=O)c2nn(-c3ccc(F)cc3)c(CC[C@@H](O)C[C@@H](O)CC(=O)O)c2C(C)C)cc1
fAUC (Canis familiaris [3]): 28 ng·h/mL | pIC50 [4]: 9.00 | clearance [6]: 19 mL/min/kg | fCmax (Canis familiaris [7]): 51.5 ng/mL | fraction unbound at 0.5 ug/ml [8]: 0.032 | inhibition (INH) (Homo sapiens [9]): -3% | Vd [11]: 0.14 L/kg | bioavailability [12]: 44% | fAUC (Rattus norvegicus [13]): 6.4 ng·h/mL | fAUC (Canis familiaris [14]): 64 ng·h/mL | inhibition (INH) (Homo sapiens [15]): -41% | clearance [16]: 27 mL/min/kg | bioavailability [17]: 6% | dose excreted at 24 h [18]: 12% | fCmax (Plasma [21]): 90.3 ng/mL | half-life [22]: 20.4 min | Cmax [23]: 1770 ng/mL | Vd [24]: 0.1 L/kg | fAUC (Rattus norvegicus [25]): 10 ng·h/mL | AUC(0-inf) [28]: 25000 ng·h/mL | fAUC (Plasma [29]): 4 ng·h/mL | AUC(0-inf) [27]: 5110 ng·h/mL

CC(C)c1nc(N(C)S(C)(=O)=O)nc(-c2ccc(F)cc2)c1/C=C/[C@@H](O)C[C@@H](O)CC(=O)O [ROSUVASTATIN]
Kp uu [19]: 30
